In ChEMBL document CHEMBL3817728, “Synthesis, Evaluation, and Mechanism Study of Novel Indole-Chalcone Derivatives Exerting Effective Antitumor Activity Through Microtubule Destabilization in Vitro and in Vivo” (J Med Chem, 2016):
Calls of active or inactive are those of the source. The calls are words filed in the database; no cut-off is given here.

Assays:
MCF7 [1] = assay: Cytotoxicity against human MCF7 cells assessed as cell viability after 48 hrs by MTT assay; type: functional, cell-based; conditions: MCF7, 48 h
Summary of the method: (§1)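 Cancer cell lines treated with compound for 48 h, and viability read by MTT assay. IC50 given as mean ± SD from at least three independent experiments.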

A549 [2] = assay: Induction of apoptosis in human A549 cells assessed as early apoptotic cells at 10 nM after 48 hrs by annexin V-FITC/propidium iodide staining-based flow cytometric method (reference value: 1.95%); type: functional
A549 [3] = assay: Induction of apoptosis in human A549 cells assessed as early apoptotic cells at 3 nM after 24 hrs by annexin V-FITC/propidium iodide staining-based flow cytometric method (reference value: 1.07%); type: functional
Mus musculus = assay: Toxicity in BALB/c nude mouse xenografted with human A549 cells assessed as loss of body weight at 30 mg/kg, ip administered every other day for 1 month measured every other day post dose relative to vehicle-treated control; type: organism-based; conditions: in vivo
MCF7 [4] = assay: Resistance index, ratio of IC50 for human MCF7/DX cells to IC50 for human MCF7 cells; type: functional
A549 [5] = assay: Induction of apoptosis in human A549 cells assessed as viable cells at 1 nM after 48 hrs by annexin V-FITC/propidium iodide staining-based flow cytometric method (reference value: 98.1%); type: functional; conditions: A549, 48 h, read-out: Activity
Summary of the method: (§2)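 A549 cells exposed 24 h or 48 h at indicated concentrations, then trypsinized, harvested and stained with Annexin V-FITC and PI; flow cytometry quadrants scored as necrotic (upper left), late apoptotic (upper right), live (bottom left) and early apoptotic (bottom right). Five independent experiments, representative shown.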

A549 [6] = assay: Induction of apoptosis in human A549 cells assessed as early apoptotic cells at 10 nM after 24 hrs by annexin V-FITC/propidium iodide staining-based flow cytometric method (reference value: 1.07%); type: functional
A549 [7] = assay: Induction of apoptosis in human A549 cells assessed as late apoptotic cells at 3 nM after 48 hrs by annexin V-FITC/propidium iodide staining-based flow cytometric method (reference value: 0.01%); type: functional
Tubulin (Sus scrofa) [8] = molecular target: T1, Tubulin (Sus scrofa) (UniProt P02554+P02550); assay: Inhibition of [3H]-colchicine binding to porcine brain tubulin at 1 uM relative to control
T1 sequence (P02550 whole entry, looked up): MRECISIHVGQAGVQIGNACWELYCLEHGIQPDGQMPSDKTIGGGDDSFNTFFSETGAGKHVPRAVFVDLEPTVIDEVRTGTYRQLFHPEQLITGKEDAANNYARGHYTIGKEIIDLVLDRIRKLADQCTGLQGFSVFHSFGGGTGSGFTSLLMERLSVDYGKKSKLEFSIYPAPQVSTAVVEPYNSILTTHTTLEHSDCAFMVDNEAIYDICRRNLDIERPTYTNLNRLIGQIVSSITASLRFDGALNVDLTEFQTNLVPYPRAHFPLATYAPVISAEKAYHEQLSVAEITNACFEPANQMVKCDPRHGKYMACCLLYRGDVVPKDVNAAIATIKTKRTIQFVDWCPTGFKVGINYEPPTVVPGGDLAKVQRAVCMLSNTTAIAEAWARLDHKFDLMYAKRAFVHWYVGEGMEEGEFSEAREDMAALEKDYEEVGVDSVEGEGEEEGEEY
T1 sequence (P02554 whole entry, looked up): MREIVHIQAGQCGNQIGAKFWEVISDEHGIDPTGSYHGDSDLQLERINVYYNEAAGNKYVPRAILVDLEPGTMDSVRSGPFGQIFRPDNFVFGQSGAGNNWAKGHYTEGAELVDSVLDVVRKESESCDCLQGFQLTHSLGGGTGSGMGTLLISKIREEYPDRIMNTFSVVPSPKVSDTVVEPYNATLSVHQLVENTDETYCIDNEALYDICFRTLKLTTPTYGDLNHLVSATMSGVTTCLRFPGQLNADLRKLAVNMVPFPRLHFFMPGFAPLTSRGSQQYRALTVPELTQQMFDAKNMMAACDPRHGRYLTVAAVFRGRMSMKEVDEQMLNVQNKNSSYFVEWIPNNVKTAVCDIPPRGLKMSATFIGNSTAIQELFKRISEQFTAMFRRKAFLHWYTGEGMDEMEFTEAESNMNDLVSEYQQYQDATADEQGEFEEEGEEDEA
Summary of the method: (§3)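 Competition with [3H]colchicine at 5 μM; test agents at 5 or 1 μM. Mean ± SD of at least three independent experiments.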

[9] = Selectivity ratio of IC50 for human BJ cells to IC50 for human A549 cells; type: ADME, cell-based; conditions: BJ cells versus A549 cells, read-out: Ratio IC50
Summary of the method: (§4)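 Selectivity ratio = IC50 in normal cells / IC50 in A549; IC50 values mean ± SE from dose-response curves of at least three independent experiments. HUVECs kept quiescent in endothelial cell medium with 0.5% fetal calf serum, no growth factor.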

[10] = Selectivity ratio of IC50 for quiescent HUVEC to IC50 for human A549 cells; type: ADME, cell-based; conditions: quiescent HUVEC versus A549 cells, read-out: Ratio IC50; summary of the method: as §4
A2780 = assay: Cytotoxicity against human A2780 cells assessed as cell viability after 48 hrs by MTT assay; type: functional, cell-based; conditions: A2780, 48 h; summary of the method: as §1
Tubulin (Sus scrofa) [11] = molecular target: T1, Tubulin (Sus scrofa); assay: Inhibition of [3H]-colchicine binding to porcine brain tubulin at 5 uM relative to control; summary of the method: as §3
A549 [12] = assay: Disruption of mitochondrial membrane potential in human A549 cells assessed as green fluorescence intensity at 3 nM after 24 hrs by JC1 staining-based flow cytometric method (reference value: 0.02%); type: functional
[13] = Cytotoxicity against human HCT8 cells assessed as cell viability after 48 hrs by MTT assay; type: functional, cell-based; conditions: HCT-8, 48 h; summary of the method: as §1
A549 [14] = assay: Disruption of microtubule network in human A549 cells assessed as multinucleation at 10 nM after 24 hrs by Hoechst 33342 staining-based laser scanning confocal microscopic analysis; type: cell-based
Summary of the method: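 A549 cells plated in confocal dishes and incubated with compound for 24 h. Cells were then fixed and stained, and microtubule and spindle organization was imaged by laser confocal microscopy. Experiments done five times; representative results shown.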

A549 [15] = assay: Induction of apoptosis in human A549 cells assessed as necrotic cells at 10 nM after 24 hrs by annexin V-FITC/propidium iodide staining-based flow cytometric method (reference value: 0.03%); type: functional
[16] = Cytotoxicity against human HCT8/VCT cells assessed as growth inhibition after 48 hrs by MTT assay; type: functional, cell-based
Summary of the method: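 Drug-resistant lines were tested by a 48 h MTT viability assay. IC50 was derived from dose-response curves and reported as mean ± SE of at least three independent experiments.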

A549 [17] = assay: Induction of apoptosis in human A549 cells assessed as late apoptotic cells at 1 nM after 24 hrs by annexin V-FITC/propidium iodide staining-based flow cytometric method (reference value: 0.01%); type: functional
A549 [18] = assay: Resistance index, ratio of IC50 for human A549/CDDP cells to IC50 for human A549 cells; type: functional
A549 [19] = assay: Induction of apoptosis in human A549 cells assessed as viable cells at 3 nM after 48 hrs by annexin V-FITC/propidium iodide staining-based flow cytometric method (reference value: 98.1%); type: functional; conditions: A549, 48 h, read-out: Activity; summary of the method: as §2
A549 [20] = assay: Induction of apoptosis in human A549 cells assessed as late apoptotic cells at 1 nM after 48 hrs by annexin V-FITC/propidium iodide staining-based flow cytometric method (reference value: 0.01%); type: functional
[21] = Metabolic stability in Sprague-Dawley rat liver microsomes assessed as compound remaining at 180 mins in presence of NADPH regenerating system by HPLC method; type: ADME; conditions: read-out: Stability
Summary of the method: (§5)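 Rat liver microsomes incubated with compound at 37 ℃ for indicated times in buffer containing NADPH regenerating system; residual parent determined by HPLC.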

A549 [22] = assay: Induction of apoptosis in human A549 cells assessed as necrotic cells at 1 nM after 48 hrs by annexin V-FITC/propidium iodide staining-based flow cytometric method (reference value: 0.01%); type: functional
A549 [23] = assay: Induction of apoptosis in human A549 cells assessed as viable cells at 3 nM after 24 hrs by annexin V-FITC/propidium iodide staining-based flow cytometric method (reference value: 98.9%); type: functional; conditions: A549, 24 h, read-out: Activity; summary of the method: as §2
A549 [24] = assay: Induction of apoptosis in human A549 cells assessed as late apoptotic cells at 3 nM after 24 hrs by annexin V-FITC/propidium iodide staining-based flow cytometric method (reference value: 0.01%); type: functional
[25] = Cytotoxicity against human MCF10A cells assessed as growth inhibition after 48 hrs by MTT assay; type: cell-based; conditions: MCF-10A
Summary of the method: (§6)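 Non-tumorigenic cells given 48 h compound exposure, and viability read by MTT. IC50 is mean ± SE from dose-response curves of at least three independent experiments. HUVECs were kept quiescent in endothelial cell medium with 0.5% fetal calf serum and no growth factor.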

A549 [26] = assay: Induction of apoptosis in human A549 cells assessed as necrotic cells at 3 nM after 48 hrs by annexin V-FITC/propidium iodide staining-based flow cytometric method (reference value: 0.01%); type: functional; summary of the method: as §2
A549 [27] = assay: Induction of apoptosis in human A549 cells assessed as necrotic cells at 3 nM after 24 hrs by annexin V-FITC/propidium iodide staining-based flow cytometric method (reference value: 0.03%); type: functional
[28] = Metabolic stability in Sprague-Dawley rat liver microsomes assessed as compound remaining at 150 mins in presence of NADPH regenerating system by HPLC method; type: ADME; conditions: read-out: Stability; summary of the method: as §5
BJ = assay: Cytotoxicity against human BJ cells assessed as growth inhibition after 48 hrs by MTT assay; type: cell-based; summary of the method: as §6

`COc1ccc2c(/C=C(\C)C(=O)c3cc(OC)c(OC)c(OC)c3)c[nH]c2c1` gave an IC50 (MCF7 [1]) of 6 nM, an Activity (A549 [2]) of 8.41% and an Activity (A549 [3]) of 28.6%. The Activity (Mus musculus) was “Non-toxic”, the “Ratio IC50” value (MCF7 [4]) was 1.5 and the viability at 0.001 µM (A549 [5]) was 66.8%. For the same compound, the Activity (A549 [6]) was 25.27%, the Activity (A549 [7]) was 33.4% and the inhibition (Tubulin (Sus scrofa) [8]) was 82%. The selectivity ratio [9] was 2970, the selectivity ratio [10] was 54.3 and the IC50 (A2780) was 8 nM. For the same compound, the inhibition (Tubulin (Sus scrofa) [11]) was 96%, the Activity (A549 [12]) was 43.8% and the IC50 [13] was 6 nM. For the same compound, the Activity (A549 [14]) was “Active”, the Activity (A549 [15]) was 2.94% and the IC50 [16] was 5 nM. For the same compound, the Activity (A549 [17]) was 2.12%, the “Ratio IC50” value (A549 [18]) was 1.33 and the viability at 0.003 µM (A549 [19]) was 33.9%. The Activity (A549 [20]) was 14.6%, the remaining at 3 h [21] was 42.4% and the Activity (A549 [22]) was 1.52%. The viability at 0.003 µM (A549 [23]) was 69.7%, the Activity (A549 [24]) was 3.56% and the IC50 [25] was 2670 nM. For the same compound, the Activity (A549 [26]) was 2.69%, the Activity (A549 [27]) was 1.07% and the remaining at 2.5 h [28] was 54.1%. The IC50 (BJ) was 8920 nM.
